The values that follow come from ChEMBL document CHEMBL1275283, “Synthesis and evaluation of novel stearoyl-CoA desaturase 1 inhibitors: 1'-{6-[5-(pyridin-3-ylmethyl)-1,3,4-oxadiazol-2-yl]pyridazin-3-yl}-3,4-dihydrospiro[chromene-2,4'-piperidine] analogs” (Eur J Med Chem, 2010).

In brackets after ≈: the same amount, converted by molar mass.

Series [1] has as its target T1, Stearoyl-CoA desaturase (Homo sapiens, UniProt O00767).
T1 sequence (O00767 whole entry): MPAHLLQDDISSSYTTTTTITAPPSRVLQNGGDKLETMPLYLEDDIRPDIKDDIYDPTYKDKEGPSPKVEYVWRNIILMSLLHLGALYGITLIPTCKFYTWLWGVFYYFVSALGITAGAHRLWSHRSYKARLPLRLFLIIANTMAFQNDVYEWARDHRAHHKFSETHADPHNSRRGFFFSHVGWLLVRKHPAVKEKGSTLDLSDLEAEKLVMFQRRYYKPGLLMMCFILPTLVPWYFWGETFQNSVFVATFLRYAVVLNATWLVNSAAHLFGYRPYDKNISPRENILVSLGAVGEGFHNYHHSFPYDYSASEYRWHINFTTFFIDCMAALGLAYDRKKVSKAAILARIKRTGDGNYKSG
Description: Inhibition of SCD1 in HEK293A cell microsomes assessed as reduction in conversion of [14C]stearic acid to [14C]oleic acid after 30 mins. Details: species or system HEK293-A, Microsome.

In a further series the target is T2, Acyl-CoA desaturase 1 (Mus musculus, UniProt P13516).
T2 sequence (P13516 whole entry): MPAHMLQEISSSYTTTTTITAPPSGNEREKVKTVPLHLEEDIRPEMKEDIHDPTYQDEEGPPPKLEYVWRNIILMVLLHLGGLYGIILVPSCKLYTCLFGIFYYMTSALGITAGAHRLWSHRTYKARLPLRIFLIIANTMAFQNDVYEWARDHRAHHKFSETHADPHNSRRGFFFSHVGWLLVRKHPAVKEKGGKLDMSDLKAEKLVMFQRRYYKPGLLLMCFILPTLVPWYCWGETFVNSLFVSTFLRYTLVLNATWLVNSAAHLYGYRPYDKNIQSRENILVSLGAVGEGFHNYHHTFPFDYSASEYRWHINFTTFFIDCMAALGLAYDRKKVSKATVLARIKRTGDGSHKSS
Description: Inhibition of SCD1 in mouse microsome assessed as reduction in conversion of [14C]stearic acid to [14C]oleic acid after 30 mins. Type of series: microsomes.

In series [2] the target is T1, Stearoyl-CoA desaturase. As to the kind of experiment: Inhibition of human SCD1 expressed in HEK293A cells assessed as reduction in conversion of [14C]stearic acid to [14C]oleic acid after 30 mins. It counts as cell-based, HEK293-A. The method, boiled down:
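293A cells stably expressing human SCD1 (G418-selected) grown to confluence in DMEM + 10% FBS. Cells preincubated with compound 30 min, then given 0.1 µCi [14C]stearate for 4 h. Lipids saponified in KOH, separated by AgNO3-TLC, and the [14C]oleate/[14C]stearate ratio used as activity. IC50 derived from this read-out.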

In another series the test system is Mus musculus. Description: Inhibition of liver SCD1 activity in po dosed db/db mouse assessed as reduction in conversion of [14C]stearic acid to [14C]oleic acid. It counts as functional. Conditions: read-out: ID50 (the source's name). In a few lines:
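Seven-week-old male db/db mice dosed by oral gavage 2 h before i.p. [14C]stearate (100 µCi/kg in saline with 2% BSA). Livers harvested 1 h later and homogenized in cold PBS. Saponified homogenate analyzed by AgNO3-TLC for the [14C]oleate/[14C]stearate ratio. ID50 is the dose giving 50% inhibition.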

Series [3] has as its target T1, Stearoyl-CoA desaturase. Description: Inhibition of human SCD1. The method, boiled down:
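Microsomes from 293A cells as the human SCD1 source, preincubated with compound for 10 min at room temperature. Reaction run 60 min at 37 °C in pH 7.4 phosphate buffer with ATP 1 mM, NADH 1.25 mM, CoA and [14C] stearate. Product saponified and separated on AgNO3-TLC. Activity is the [14C] oleate/stearate ratio. IC50 by linear regression; mean of ≥2 experiments.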

Series [4] in a line: Aqueous solubility of the compound at acidic JP-1 solution of pH 1.2 by HPLC analysis. Type of series: physicochemical. The method, boiled down:
(§1)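 Solubility measured in purchased aqueous acidic JP-1 (pH 1.2) or neutral JP-2 (pH 6.8) media. Samples analyzed by HPLC, with UV peak area compared to a calibration standard of 250 µM compound in CH3CN/water 1:1. Means of at least two experiments.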

Series [5] in a line: Aqueous solubility of the compound at neutral JP-2 solution of pH 6.8 by HPLC analysis. Type of series: physicochemical. The method, boiled down:
as §1

Series [6] is described as follows: Cmax in C57BL/6J mouse at 20 mg/kg, po up to 8 hrs. It counts as ADME, organism-based. Details: dose 20 mg/kg, route oral. Conditions: in vivo. In a few lines:
(§2)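 Oral gavage via intubation tube at 20 mg/kg in propylene glycol/Tween 4:1, n = 3 C57BL/6J mice. Plasma sampled up to 8 h after dosing. Values are arithmetic means of at least two experiments.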

A short description of series [7]: Tmax in C57BL/6J mouse at 20 mg/kg, po. It counts as ADME, organism-based. Details: dose 20 mg/kg, route oral. The conditions noted are these: in vivo. The method, boiled down: as §2
Series [8] can be described thus: AUC (0 to 8 hrs) in C57BL/6J mouse at 20 mg/kg, po. Conditions: plasma. Further details: time < 8 hr, dose 20 mg/kg, route oral. It counts as ADME, organism-based. The method, boiled down:
as §2

The nature of series [9]: Half life in C57BL/6J mouse at 20 mg/kg, po. It counts as ADME, organism-based. Details: dose 20 mg/kg, route oral. Conditions: in vivo. The method, boiled down:
as §2

Turning to `c1ccc(Cc2nnc(-c3ccc(N4CCC5(CCc6ccccc6O5)CC4)nn3)o2)nc1`, the concentration for half-maximal inhibition (IC50) on Stearoyl-CoA desaturase [1] is 4 nM; at Acyl-CoA desaturase 1, 3 nM; on Stearoyl-CoA desaturase [2] it was 9 nM. Further, the ED50 with Mus musculus worked out at 6 mg/kg.

Regarding `FC(F)(F)c1cccc2c1CCC1(CCN(c3ccc(-c4nnc(Cc5cccnc5)o4)nn3)CC1)O2`, the half-maximal inhibitory concentration (IC50) on Stearoyl-CoA desaturase [3] stood at 0.03 nM; on Stearoyl-CoA desaturase [1], 0.03 nM; on Acyl-CoA desaturase 1, 0.06 nM. Besides, the ED50 with Mus musculus is 0.4 mg/kg. The results for the solubility in [4] and in [5] were 88 µM (≈ 44.7 µg/mL) and under 0.5 µM, respectively.

On to `Cc1cccc2c1CCC1(CCN(c3ccc(-c4nnc(Cc5cccnc5)o4)nn3)CC1)O2`, for which the 50% inhibitory concentration (IC50) at Stearoyl-CoA desaturase [1] came to 0.2 nM; on Acyl-CoA desaturase 1, 0.2 nM; on Stearoyl-CoA desaturase [2], 0.7 nM. Also, the ED50 with Mus musculus came out at 1 mg/kg. For the same molecule, the solubility is 91 µM (≈ 41.4 µg/mL) in [4] and under 0.5 µM in series [5]. In addition, the Cmax in series [6] is 1100 ng/mL. For the same molecule, the time to peak (Tmax) in [7] worked out at 48 min. The AUC(0-t) at 8 h in series [8] is 2100 ng·h/mL. The molecule further gave a half-life in series [9] of 36 min.

Regarding `Clc1cccc2c1CCC1(CCN(c3ccc(-c4nnc(Cc5cccnc5)o4)nn3)CC1)O2`, the IC50 stood at 0.06 nM at Stearoyl-CoA desaturase [1], 0.04 nM at Acyl-CoA desaturase 1 and 1 nM on Stearoyl-CoA desaturase [2]. Moreover, the ED50 with Mus musculus was 1 mg/kg. Also, the solubility is over 50 µM in series [4] and under 0.5 µM in series [5]. The molecule also registered a maximum concentration (Cmax) in [6] of 690 ng/mL. Also, in [7], the Tmax was 48 min. The molecule further returned an exposure AUC(0-t) at 8 h in series [8] of 1400 ng·h/mL. The half-life in [9] was 42 min.
